Experimental data from PubChem BioAssay.
The source made the active and inactive calls.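 How the source made its calls, unless noted: active means viability at or under a set limit in both replicates, limit being median viability minus 3 SD (cut at about 48% in these data, passing the limit was not always enough); inconclusive means at or under the limit in just one replicate; inactive means at or above the limit in both replicates.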

Assays:
[1] = Her2 expression decrease, cell viability multiplex – SKBR3 breast tumor cells, AlphaScreen, ATP viability, primary screen (AID 461;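 active means Her2 level under about 52% in both replicate screens, with viability over 70% of control, limit read from the data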;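 on Her2 level: lower value means less Her2 protein in the cells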;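 on viability: percent of carrier control wells set as 100% viability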); details: SKBR3 Her2 protein level, 18-24 h, measured here: SKBR3 viability, ATP luminescence, at 10 µM
[2] = target: Receptor tyrosine-protein kinase erbB-2 (Homo sapiens) (UniProt P04626); assay: as above; details: 18-24 h, at 10 µM, stronger effect = lower value
Sequence of Receptor tyrosine-protein kinase erbB-2 (Homo sapiens) (P04626 whole entry, looked up): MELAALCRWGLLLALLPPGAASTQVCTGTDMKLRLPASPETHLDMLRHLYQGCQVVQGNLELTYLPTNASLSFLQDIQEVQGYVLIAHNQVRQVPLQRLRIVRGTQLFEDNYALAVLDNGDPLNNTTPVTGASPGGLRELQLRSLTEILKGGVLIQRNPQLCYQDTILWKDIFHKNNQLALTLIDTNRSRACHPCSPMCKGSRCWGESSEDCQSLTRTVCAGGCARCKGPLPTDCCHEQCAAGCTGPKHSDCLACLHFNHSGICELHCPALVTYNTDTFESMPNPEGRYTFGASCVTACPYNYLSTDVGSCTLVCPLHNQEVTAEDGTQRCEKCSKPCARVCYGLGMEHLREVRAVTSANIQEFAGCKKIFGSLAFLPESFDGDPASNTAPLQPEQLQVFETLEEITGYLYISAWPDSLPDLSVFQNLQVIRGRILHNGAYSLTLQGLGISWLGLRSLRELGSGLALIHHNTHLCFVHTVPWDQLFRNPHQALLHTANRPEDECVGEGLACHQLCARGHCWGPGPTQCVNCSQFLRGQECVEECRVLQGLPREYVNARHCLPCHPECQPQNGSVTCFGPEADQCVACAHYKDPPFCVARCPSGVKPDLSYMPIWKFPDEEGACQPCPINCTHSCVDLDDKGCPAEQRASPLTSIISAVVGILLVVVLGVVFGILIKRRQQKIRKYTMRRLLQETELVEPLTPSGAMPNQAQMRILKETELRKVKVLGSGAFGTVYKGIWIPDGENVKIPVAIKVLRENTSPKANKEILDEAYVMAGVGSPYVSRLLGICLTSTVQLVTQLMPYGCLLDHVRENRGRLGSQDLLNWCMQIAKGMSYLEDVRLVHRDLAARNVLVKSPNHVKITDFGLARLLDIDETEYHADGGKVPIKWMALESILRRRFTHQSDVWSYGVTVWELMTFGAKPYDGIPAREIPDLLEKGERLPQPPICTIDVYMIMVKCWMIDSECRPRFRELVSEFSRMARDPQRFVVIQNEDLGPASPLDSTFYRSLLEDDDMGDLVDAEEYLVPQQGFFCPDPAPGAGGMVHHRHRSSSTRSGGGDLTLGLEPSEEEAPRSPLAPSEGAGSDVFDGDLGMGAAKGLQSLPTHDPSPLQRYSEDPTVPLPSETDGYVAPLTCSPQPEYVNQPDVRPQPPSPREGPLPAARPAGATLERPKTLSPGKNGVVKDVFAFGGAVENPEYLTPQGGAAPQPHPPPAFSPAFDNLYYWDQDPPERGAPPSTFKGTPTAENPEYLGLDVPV

[3] = reduced viability of SK-BR-3 breast cancer cells – cell-based, 24 h, human, pilot screen (AID 572;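 active means viability at or below 10% of carrier control in both of two separate runs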;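 further: compound exposure lasted between 18 and 24 h rather than exactly 24 h; 100% = carrier-treated control wells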); details: SK-BR-3 viability, CellTiter-Glo luminescence, at 10 µM, stronger effect = lower value
[4] = HUVEC growth inhibition – cell-based, human, primary screen (AID 575;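 active means viability at or below 30% in both replicate assays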;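 further: 100% = median of untreated cell wells with 0.1% DMSO on each plate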); details: HUVEC proliferation, CellTiter-Glo luminescence, 72 h; at 10 µM; stronger effect = lower value
Outline: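 Assay system: primary human umbilical vein endothelial cells / Buffer or medium: endothelial basal medium with 2% FBS plus growth supplements / Compound dosing: one dose, 10 µM final, 0.1% DMSO / Timing: 72 h treatment at 37 °C / Signal: CTG luminescence / Benchmarks: 32 DMSO-only cell-control wells (high), 32 MePR drug-control wells (low) per plate / Plate: collagen-coated 384-well format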

[5] = H69AR cell proliferation blockers – human, duplicate replicates, primary screen (AID 580); details: H69AR lung tumor cells viability, ATP luminescence, 72 h; at 10 µM; stronger effect = lower value;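 further: 100% = mean luminescence of untreated wells and 0% = no signal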
[6] = MRP1 drug-resistance reversers in H69AR cells – cell-based, doxorubicin co-treatment, pilot screen (AID 601;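 active means viability loss from added drug above about 55%, and viability with drug at most 40%, in both replicates, limit read from the data, passing the limit was not always enough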); details: CellTiter-Glo, 72 h, at 10 µM; for differential viability (reversal): stronger effect = higher value
[7] = yeast transport mutant growth inhibition pilot in 384-well plates, post-Golgi transport modulator project (AID 636; in the data active means inhibition above about 31%); details: absorbance 615 nm, about 18 h, stronger effect = higher value
[8] = growth suppression of yeast trafficking mutant, preliminary HTS, modulators of trafficking downstream of Golgi apparatus project, 1536-format plate, OD 615 nm (AID 637; in the data active means inhibition above about 30%); details: yeast transport mutant growth, absorbance 615 nm, 18 h; stronger effect = higher value
[9] = H69AR cells + 2 uM doxorubicin, measured here: viability with 2 uM doxorubicin, stronger effect = lower value
[10] = H69AR cells, compound alone cytotoxicity

Row | Compound | viability [1] [%] | Her2 level [2] | viability [3] | viability [4] | viability [5] | differential viability (reversal) ([6]; H69AR cells + 2 uM doxorubicin) | viability [6, 9] [%] | viability [6, 10] [%] | inhibition [7] | inhibition [8]
1 | Cc1ccccc1NC(=O)CSc1nnc(Cc2cccn2C)n1-c1ccc(F)cc1 | 88.5 | 112% (inactive) | 88.5% (inactive) | 78.6% (inactive) | 100% (inactive) | -1.44% (inactive) | 102 | 100 | -0.9% (inactive) | -3.5% (inactive)
2 | O=C(NCc1ccco1)Nc1ccc2nsnc2c1 | 104 | 114% (inactive) | 104% (inactive) | 51.5% (inactive) | 22% (active) | -1.17% (inactive) | 23.2 | 22 | -3.6% (inactive) | -6.45% (inactive)
3 | CCCCOc1ccc(-c2ncc(C(=O)OCC)c(N)n2)cc1 | 89.5 | 88% (inactive) | 89.5% (inactive) | 103% (inactive) | 90% (inactive) | 8.43% (inactive) | 81.5 | 90 | -6.8% (inactive) | -6.03% (inactive)
4 | COc1cc(C(N)=O)ccc1OCc1ccccc1 | 86 | 83.5% (inactive) | 86% (inactive) | 91.6% (inactive) | 98.7% (inactive) | 8% (inactive) | 90.8 | 98.7 | -1.45% (inactive) | -7.14% (inactive)
5 | C=CCNC(=O)CNS(=O)(=O)c1ccc(F)cc1 | 87 | 95.5% (inactive) | 87% (inactive) | 92.5% (inactive) | 95.4% (inactive) | 1.88% (inactive) | 93.6 | 95.4 | -1.45% (inactive) | 0% (inactive)
6 | Cc1nn(C)cc1/C=N/O | 100 | 105% (inactive) | 100% (inactive) | 95.8% (inactive) | 104% (inactive) | 7.1% (inactive) | 96.5 | 104 | -7.47% (inactive) | 1.45% (inactive)
7 | CCCCc1nc2n[nH]c(N)c2c2c1CCCC2 | 138 | 96% (inactive) | 138% (inactive) | 59.9% (inactive) | 92.3% (inactive) | 6.68% (inactive) | 85.6 | 92.3 | -5.47% (inactive) | -0.82% (inactive)
8 | CCC(C)(C)NC(=O)CN(C(=O)c1snc(C(N)=O)c1N)c1ccc2c(c1)OCO2 | 104 | 94% (inactive) | 104% (inactive) | 110% (inactive) | 110% (inactive) | 7.68% (inactive) | 102 | 110 | -4.93% (inactive) | -1.27% (inactive)
9 | CC(C)OC(=O)CSc1nnnn1-c1ccc2c(c1)OCCO2 | 99.5 | 84.5% (inactive) | 99.5% (inactive) | 99% (inactive) | 88.6% (inactive) | 6.42% (inactive) | 82.2 | 88.6 | -7.03% (inactive) | -2.33% (inactive)
10 | COc1ccc(C)cc1S(=O)(=O)N(C)CC(=O)Nc1ccc2c(c1)OCO2 | 129 | 98% (inactive) | 129% (inactive) | 92.7% (inactive) | 89.2% (inactive) | 1.07% (inactive) | 88.1 | 89.2 | -4.67% (inactive) | -4.92% (inactive)
11 | CCNC(=O)C1CC(=O)N(Cc2ccc3c(c2)OCO3)C(=Nc2ccc(OCC)cc2)S1 (stereo not given) | 94.5 | 76% (inactive) | 94.5% (inactive) | 48.6% (inactive) | 66.1% (inactive) | 2.95% (inactive) | 63.1 | 66.1 | -2.11% (inactive) | 6.89% (inactive)
12 | CCOc1ccc(OCC)c(NC(=O)C2CCN(S(=O)(=O)c3cnc[nH]3)CC2)c1 | 95.5 | 99% (inactive) | 95.5% (inactive) | 96.2% (inactive) | 111% (inactive) | 11.1% (inactive) | 100 | 111 | -2.37% (inactive) | -2.74% (inactive)
13 | O=C(c1ncc[nH]1)c1ccccc1C(=O)N1CCOCC1 | 118 | 112% (inactive) | 118% (inactive) | 100% (inactive) | 90.3% (inactive) | 3.04% (inactive) | 87.3 | 90.3 | -5.21% (inactive) | 1.75% (inactive)
14 | CCOC(=O)Cc1csc(NC(=O)CSc2nnc(-c3ccncc3)n2Cc2ccco2)n1 | 107 | 82.5% (inactive) | 107% (inactive) | 94.1% (inactive) | 97.6% (inactive) | 7.66% (inactive) | 89.9 | 97.6 | -5.14% (inactive) | 5.24% (inactive)
15 | Cc1ccccc1OCc1nc2ccccc2c(=O)n1/N=C/c1ccco1 | 102 | 100% (inactive) | 102% (inactive) | 71% (inactive) | 104% (inactive) | 8.3% (inactive) | 95.3 | 104 | 0.53% (inactive) | -2.9% (inactive)
